From ChEMBL document CHEMBL1146139, “Design and synthesis of novel HIV-1 protease inhibitors incorporating oxyindoles as the P2'-ligands” (Bioorg Med Chem Lett, 2006)
pIC50, pKi: −log10 of the molar value.

Experiments:
[1] = biological target: Human immunodeficiency virus type 1 protease (Human immunodeficiency virus 1, UniProt Q72874); experiment: Inhibitory activity against HIV protease
Procedure, shortened: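 Enzyme inhibition constants measured against HIV-1 protease following a previously published protocol. Values are means of two determinations.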

MT2 [2] = experiment: Antiviral activity against HIV1 IIIB strain in MT2 cells; assay type: functional, cell-based
Procedure, shortened: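 IC50 from inhibition of HIV-1 IIIb-induced cytopathogenicity in MT-2 cells. Assays run in duplicate; values are means of two or three determinations.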

MT2 [3] = experiment: Cytotoxicity against MT2 cells; assay type: functional; settings: Homo sapiens

O=C(N[C@@H](Cc1ccccc1)[C@H](O)CN1CC=CCCC12C(=O)Nc1ccccc12)O[C@H]1CO[C@H]2OCC[C@H]21 (stereo partly specified)
pKi [1]: < 6.00

C=CCCC1(N(CC=C)C[C@@H](O)[C@H](Cc2ccccc2)NC(=O)O[C@H]2CO[C@H]3OCC[C@H]32)C(=O)Nc2ccccc21 (stereo partly specified)
pKi [1]: 7.33

CC1(N(Cc2ccccc2)C[C@@H](O)[C@H](Cc2ccccc2)NC(=O)O[C@H]2CO[C@H]3OCC[C@H]32)C(=O)Nc2ccccc21 (stereo partly specified)
pKi [1]: 7.59

O=C(N[C@@H](Cc1ccccc1)[C@H](O)CN1CCCCCC12C(=O)Nc1ccccc12)O[C@H]1CO[C@H]2OCC[C@H]21 (stereo partly specified)
pKi [1]: < 6.00

O=C(N[C@@H](Cc1ccccc1)[C@H](O)CN1CC=CCC12C(=O)Nc1ccccc12)O[C@H]1CO[C@H]2OCC[C@H]21 (stereo partly specified)
pKi [1]: 6.90

CC(C)CCN(C[C@@H](O)[C@H](Cc1ccccc1)NC(=O)O[C@H]1CO[C@H]2OCC[C@H]21)C1(C)C(=O)Nc2ccccc21 (stereo partly specified)
pKi [1]: 8.15

C=CCN(C[C@@H](O)[C@H](Cc1ccccc1)NC(=O)O[C@H]1CO[C@H]2OCC[C@H]21)C1(CC=C)C(=O)Nc2ccccc21 (stereo partly specified)
pKi [1]: 8.30

O=C(N[C@@H](Cc1ccccc1)[C@H](O)CN1CCCCC12C(=O)Nc1ccccc12)O[C@H]1CO[C@H]2OCC[C@H]21 (stereo partly specified)
pKi [1]: < 6.00

CC(C)CN(C[C@@H](O)[C@H](Cc1ccccc1)NC(=O)O[C@H]1CO[C@H]2OCC[C@H]21)C1(C)C(=O)Nc2ccccc21 (stereo in doubt; 3a)
pIC50 (MT2 [2]; Homo sapiens, IIIB, MT2): 6.52 | pKi [1]: 8.22 | CC50 (MT2 [3]): > 10000 nM

CC(C)CN(C[C@@H](O)[C@H](Cc1ccccc1)NC(=O)O[C@H]1CO[C@H]2OCC[C@H]21)C1(C)C(=O)Nc2ccccc21 (stereo in doubt; 3b)
pIC50 (MT2 [2]; mt2): 6.32 | pKi [1]: 8.52

C=CCC1(N(CC(C)C)C[C@@H](O)[C@H](Cc2ccccc2)NC(=O)O[C@H]2CO[C@H]3OCC[C@H]32)C(=O)Nc2ccccc21 (stereo in doubt; 14a)
pKi [1]: 8.70

C=CCC1(N(CC(C)C)C[C@@H](O)[C@H](Cc2ccccc2)NC(=O)O[C@H]2CO[C@H]3OCC[C@H]32)C(=O)Nc2ccccc21 (stereo in doubt; 14b)
pKi [1]: 8.15

COc1ccc2c(c1)C(C)(N(CC(C)C)C[C@@H](O)[C@H](Cc1ccccc1)NC(=O)O[C@H]1CO[C@H]3OCC[C@H]31)C(=O)N2 (stereo in doubt; 15a)
pKi [1]: 6.99

COc1ccc2c(c1)C(C)(N(CC(C)C)C[C@@H](O)[C@H](Cc1ccccc1)NC(=O)O[C@H]1CO[C@H]3OCC[C@H]31)C(=O)N2 (stereo in doubt; 15b)
pKi [1]: 6.89

CC(C)CN(C[C@@H](O)[C@H](Cc1ccccc1)NC(=O)O[C@H]1CO[C@H]2OCC[C@H]21)C1(C)C(=O)N(C)c2ccccc21 (stereo in doubt; 16a)
pKi [1]: 7.38

CC(C)CN(C[C@@H](O)[C@H](Cc1ccccc1)NC(=O)O[C@H]1CO[C@H]2OCC[C@H]21)C1(C)C(=O)N(C)c2ccccc21 (stereo in doubt; 16b)
pKi [1]: 7.22

CC(C)(C)NC(=O)[C@@H]1C[C@@H]2CCCC[C@@H]2CN1C[C@@H](O)[C@H](Cc1ccccc1)NC(=O)[C@H](CC(N)=O)NC(=O)c1ccc2ccccc2n1 [SAQUINAVIR]
pIC50 (MT2 [2]; Homo sapiens, IIIB, MT2): 8.30 | CC50 (MT2 [3]): > 10000 nM
